# Experiments:
# Type in all cases: functional
# Litomosoides carinii [1] = experiment: Antifilarial activity (percent reduction of live Litomosoides carinii at necropsy relative to controls) was evaluated at dose of 100 mg/kg/day administered subcutaneously; details: route subcutaneous
# Method in brief: (§1)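 Male jirds (Meriones unguiculatus) carrying adult Brugia pahangi and Litomosoides carinii. Infection was by intraperitoneal inoculation of 24-25 L. carinii larvae 76–133 days before treatment, followed by 49-50 immature B. pahangi. Dosing was daily for 5 days. Necropsy was 55–70 days after the first dose, with a search of the pleural and peritoneal cavities. Live adult worms were scored as % reduction versus controls, usually averaged over 3 animals.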
# Brugia pahangi [2] = experiment: Antifilarial activity (percent reduction of live Brugia pahangi at necropsy relative to controls) was evaluated at dose of 100 mg/kg/day administered subcutaneously; details: route subcutaneous; method in brief: as §1
# Brugia pahangi [3] = experiment: Antifilarial activity (percent reduction of live Brugia pahangi at necropsy relative to controls) was evaluated at dose of 25 mg/kg/day administered subcutaneously; details: route subcutaneous; method in brief: as §1
# Brugia pahangi [4] = experiment: Antifilarial activity (percent reduction of live Brugia pahangi at necropsy relative to controls) was evaluated at dose of 6.25 mg/kg/day administered subcutaneously; details: route subcutaneous; method in brief: as §1
# Litomosoides carinii [5] = experiment: Antifilarial activity (percent reduction of live Litomosoides carinii at necropsy relative to controls) was evaluated at dose of 6.25 mg/kg/day administered subcutaneously; details: route subcutaneous; method in brief: as §1
# Litomosoides carinii [6] = experiment: Antifilarial activity (percent reduction of live Litomosoides carinii at necropsy relative to controls) was evaluated at dose of 25 mg/kg/day administered subcutaneously; details: route subcutaneous; method in brief: as §1
# Litomosoides carinii [7] = experiment: Antifilarial activity (percent reduction of live Litomosoides carinii at necropsy relative to controls) was evaluated at dose of 1.56 mg/kg/day administered subcutaneously; details: route subcutaneous; method in brief: as §1
# Brugia pahangi [8] = experiment: Antifilarial activity (percent reduction of live Brugia pahangi at necropsy relative to controls) was evaluated at dose of 1.56 mg/kg/day administered subcutaneously; details: route subcutaneous; method in brief: as §1
# Litomosoides carinii [9] = experiment: Antifilarial activity (percent reduction of live Litomosoides carinii at necropsy relative to controls) was evaluated at dose of 100 mg/kg/day administered perorally; details: route oral; in the assay text read “25 mg/kg/day” for “100 mg/kg/day”; method in brief: as §1
Structure (SMILES),Reduction (Litomosoides carinii [1]) [%],Reduction (Brugia pahangi [2]) [%],also measured
CCCNC(=O)Nc1nc2cc(C(=O)c3ccccc3)ccc2[nH]1,0,0,–
CN1CCN(C(=O)Nc2nc3cc(C(=O)c4ccccc4)ccc3[nH]2)CC1,0,0,–
O=C(NCCO)Nc1nc2cc(C(=O)c3ccccc3)ccc2[nH]1,20,15,–
O=C(Nc1ccc(Cl)c(Cl)c1)Nc1nc2cc(C(=O)c3ccccc3)ccc2[nH]1,9,0,–
CN(C)C(=O)Nc1nc2cc(C(=O)c3ccccc3)ccc2[nH]1,100,100,Reduction (Brugia pahangi [3]): 0%; Reduction (Brugia pahangi [4]): 0%; Reduction (Litomosoides carinii [5]): 61%; Reduction (Litomosoides carinii [6]): 87%
O=C(Nc1ccc(F)cc1)Nc1nc2cc(C(=O)c3ccccc3)ccc2[nH]1,66,6,–
O=C(Nc1nc2cc(C(=O)c3ccccc3)ccc2[nH]1)Nc1ccccc1[N+](=O)[O-],0,6,–
Cc1ccc(NC(=O)Nc2nc3cc(C(=O)c4ccccc4)ccc3[nH]2)cc1,27,0,–
Cc1cccc(NC(=O)Nc2nc3cc(C(=O)c4ccccc4)ccc3[nH]2)c1,0,0,–
O=C(Nc1ccc([N+](=O)[O-])cc1)Nc1nc2cc(C(=O)c3ccccc3)ccc2[nH]1,0,9,–
O=C(Nc1nc2cc(C(=O)c3ccccc3)ccc2[nH]1)Nc1ccccc1F,0,0,–
O=C(Nc1cccc([N+](=O)[O-])c1)Nc1nc2cc(C(=O)c3ccccc3)ccc2[nH]1,32,0,–
O=C(Nc1ccccc1)Nc1nc2cc(C(=O)c3ccccc3)ccc2[nH]1,66,0,–
COC(=O)Nc1nc2cc(C(=O)c3ccccc3)ccc2[nH]1 [MEBENDAZOLE],–,–,Reduction (Litomosoides carinii [7]): 97%; Reduction (Brugia pahangi [3]): 100%; Reduction (Brugia pahangi [4]): 100%; Reduction (Litomosoides carinii [5]): 100%; Reduction (Brugia pahangi [8]): 12.5%; Reduction (Litomosoides carinii [6]): 100%
Cc1ccc(C(=O)Nc2ccc(S(=O)(=O)O)c3cc(S(=O)(=O)O)cc(S(=O)(=O)O)c23)cc1NC(=O)c1cccc(NC(=O)Nc2cccc(C(=O)Nc3cc(C(=O)Nc4ccc(S(=O)(=O)O)c5cc(S(=O)(=O)O)cc(S(=O)(=O)O)c45)ccc3C)c2)c1 [SURAMIN],–,–,Reduction (Litomosoides carinii [9]): 71%

# From ChEMBL document CHEMBL1122690, “Synthesis of potential antifilarial agents. 1-(5-Benzoylbenzimidazol-2-yl)-3-alkyl- and -arylureas” (1984)
